Test results published in the EternaBench riboswitch data.

System: MS2 coat protein
Experiment: apparent Kd, MS2 coat protein; higher = weaker binding; RNA-MaP array; FMN 200 µM where present
Method in brief: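 Green signal was scaled to red-channel RNA signal and control-cluster median Fmax, and the apparent Kd was taken as the median of filtered per-cluster binding-curve fits. The binding series used SNAP-549-labelled MS2 coat protein from 0.7 or 1.5 nM, doubling to 3 µM, on designs transcribed by stalled E. coli RNA polymerase on Illumina sequencing-chip clusters. Each series ran without and then with constant ligand in 100 mM Tris-HCl pH 7.5, 80 mM KCl, 4 mM MgCl2, BSA, DTT, yeast tRNA and Tween-20.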

[1] = designed as: ON switch for flavin mononucleotide, no ligand
[2] = ligand present: flavin mononucleotide, designed as: ON switch for flavin mononucleotide
[3] = designed as: OFF switch for flavin mononucleotide, no ligand
[4] = ligand present: flavin mononucleotide, designed as: OFF switch for flavin mononucleotide

Sequence	apparent Kd [1]	apparent Kd [2]	apparent Kd [3]	apparent Kd [4]
AGAAAUAAAAAUGAGGAUAUGCAAAAGAAAACAUGAGGAUCACCCAUGUAAAAGAAAAUAAAUGGGCAGAAGGCAUGAAAUAAAGA	136 nM	44.9 nM		
ACAUGAGGAUCACCCAUGUUAAACGAGGAUAUAUGACUGCACAUGAGGUUCACCCAUGUUCUACCGUAGAAGGUGUAAAUAAUU	68.5 nM	70.6 nM		
CUCUCGCGAGGAUAUGAUUUAAGUAACAUGAGGAUCACCCAUGUUUUUCCGUUGUUAUGUUCAGAAGGCGCGUGAU			44.2 nM	84.3 nM
UCAUUUCAGUAAGGAUAUUAAAUCAUGACGAUACAUGAGGAUCACCCAUGUUAAGAAGGUACUAAUACAAAUAAUGCAUUGUUC			12.8 nM	11.1 nM
AAUAAUUAGUAAGGAUAUACUAGUGGUUAGCUUGUAGAAGGUACAGUCUUAUGUAUAACAAAUUAACAUGAGGAUCACCCAUGU	10.6 nM	8.19 nM		
GUGCUUUGGGAGAAGGCCGAUAGCAAAGCUAUCGGAGGAUAUUCAUACCGGAAACGGACAUGAGGAUCACCCAUGUGGCACAAA	1430 nM	44.5 nM		
UACCACCGCACGGACACGCCGAGUCAGGAUAUACAUGAGGAUCACCCAUGUGAAGGCCGGCUCGUGUAGAAGGGACAGGCGUUG			5.43 nM	6.72 nM
GUGAGGUCAGGAUAUGCAUGGCGGGACUUGCGUCGUGGCGUGGAGAAGGGACAUGAGGAUCACCCAUGUGGAGA			73 nM	63.1 nM
AGAUUCAUGGCCCGUUCGGGCUCACAUGAGGAUCACCCAUGUGAGGAUAUGAUAUACCUGAUUUAUCAGAAGGCGCAUGCGAAA			7.22 nM	10.3 nM
GCGUCUCCUGUCAGGAUAUGCACCGGCUCGCCGGCGUAGAAGGGACAUGAGGAUCACCCAUGUGGUCUACACUU				339 nM
AACUCACAUGAGGAUCACCCAUGUGAGGAUAUGAUACUAUGUACUUCGGUACAUAGUAUCAGAAGGCAUGUGGG			50.5 nM	28.1 nM
GAAGCGCUUGACAUGAGGAUCACCCAUGUUAGAUUGUUAUGUCAGGAUAUAGUCUAGAAACUAGACUAGAAGGGAUAUGCUUCU	300 nM	43.1 nM		
CGGACAAUGCCCGAGACAUGAGGAUCACCCAUGUUAGCAGCACAGGAUAUCAUGUUUUGUAAAGGUGAGAAGGGUGAUUGCAUC	102 nM	68.2 nM		
GUGCACACUCGAGGAUAUCGGAGUUUUCUUCUUUGAGAAGGCGAUUCGUGCCGUGUUAUUUUGGACAUGAGGAUCACCCAUGUG	66 nM	36.8 nM		
ACAUGUAAUGCAGGAUAUUUUACACAUGAGGAUCACCCAUGUGACCAGAGGAAUUGCUAUGAGUAAAAGAAGGGUAUGUACAUG			72.3 nM	86.4 nM
CUCGGACAUGAGGAUCACCCAUGUGAGGAUAUGAUGCGAUCGUCGAAAGACGAUAGCAUCAGAAGGCACAAAUG			75.6 nM	301 nM
UACUCAUGUGAGAAGGGACGUAUCUCCAUGAGGGCAGGGCUAUUAGGGAAGUCAGGAUAUCACAUGAGGAUCACCCAUGUGACG			6.91 nM	7.33 nM
AACAAACAUGAGGAUCACCCAUGUCAGGAUAUGCACAAACAAACAAACAAACAAGCAAGCAGAAGGGACACAAC			21.7 nM	39.7 nM
ACAUGAGGAUCACCCAUGUGAUGAUCUCCCAUGUUAUAUUUCAGAAGGCUCGCGUGUUUGAUGAGAGAGGAUAUGGAAUAUACG			325 nM	272 nM
UGCCAAGCAGGAUAUGCACGUAAUAACAUGAGGAUCACCCAUGUGACCGAUUUAUAUUCUGCAGAAGGGCUUGGAU			54.9 nM	152 nM
UACAUGAGGAUCACCCAUGUUUUGUCGUGUAUGGUAUUUAUCUAGGAUAUCAUUCUAUUUAGUUAUGAGAAGGAGAAUAUUAAU			28.1 nM	27.4 nM

Sequence	apparent Kd [1]	apparent Kd [2]	apparent Kd [3]	apparent Kd [4]
ACCUUACAUGAGGAUCACCCAUGUUAGGAUAUCUCGCUUGCGCAAUCACAACGCAAGCAGAGAAGGGACGCGGG			29.1 nM	33.4 nM
GAAUGUAAAGAGAAGGGCUACUGGUUGAAACCUGCGGCCUCUGGAACAUGAGGAUCACCCAUGUAGCAGGAUAUCUUUGCGUCA			192 nM	29.5 nM
UCAAGUAUGUAGGAUAUCGAUGUCCUCGGACAUCGAGAAGGACGUACAUGAGGAUCACCCAUGUAACUUGCAUG			63.8 nM	84.9 nM
CUUGGCUAGGAGAAGGGCUAGAGUGUGAUAUAUUUGCCCGCGAGCACAUGAGGAUCACCCAUGUAGCAGGAUAUCCAAGCCGGU			7.4 nM	17.4 nM
AUUGUAGUUGUGAGGAUAUCGUAGAUUUAUUGAAACGAGAAGGCACAUGAGGAUCACCCAUGUAAGUUGUAGGU			71.2 nM	267 nM
CUAGUUGUCGCAGGAUAUGCCCGCUGGUUGGAGGCAGAAGGGUGACACCAAAUAUUAUACAUGAGGAUCACCCAUGUCGCCAGC	21.4 nM	20.6 nM		
AUAUGAUAGAUAGGAUAUACUAUGGUUGAAGAAGUAGAAGGAUCAAUUGGGAAAUGUACAUGAGGAUCACCCAUGUUAUGGGUU	943 nM	493 nM		
GGUGAAGCAGGAUAUGUAUCGAUAUACAUGAGGAUCACCCAUGUCAUGUUCGAAUCGCAUAUAGAAGGGCUUCACC			13.4 nM	16.7 nM
AUGGGCUAGGAGAAGGGCUAGAGUGUGAUAUAUUUGCCCGCGAGCACAUGAGGAUCACCCAUGUAGCAGGAUAUCCAAGCCGGU			7.43 nM	18 nM
UAUAUGUCAGGAUAUUAAUUAAGAUGGAAUUUAGUCUUAGUUGAGAAGGGACAUGAGGAUCACCCAUGUUCCUC			19.7 nM	159 nM
ACGUAUCGUGUAGGAUAUGACCCAGGAAACUGGUCAGAAGGACAUGAGGAUCACCCAUGUAGAGUAUGUUAGGAUGACGUAUGC			42.5 nM	305 nM
CUGCUGGAGCUUCGCUUUGGUCGUACAUGAGGAUCACCCAUGUAGGAUAUGGUAAAAUUCGCCUGCUAGAAGGAUAGAGUGGUC			67.2 nM	139 nM
GCCAAUAAGAUUGGCACCGGCGCGCAGGAUAUGCUGGCCUACAUGAGGAUCACCCAUGUCUAAAUGCAGAAGGGUGAGCUGAGC	444 nM	82.4 nM		
UUACCUCAUGAGAAGGACAUGAGGAUCACCCAUGUAGGAUAUCGUGGGACACUGGUAUUGAAUCUUCGGAUUCAAUACCUGUGU	465 nM	29 nM		
UUCAGCUCGUCAGGAUAUACGUCACUGCUUCGGCAGUGUGGUAAGAUCACAUGAGGAUCACCCAUGUAGAAGGGACGAGCUGAG			12.3 nM	312 nM
UUAAAUCAUGUAGGAUAUGCAUGGCGAAGCUACGCAGAAGGACAUGAGGAUCACCCAUGUUAUAGCUACCGAUUAAGGUGGCAA			92.9 nM	246 nM
AGUCGGAGCAGAGGAUAUAUACAUGAGGAUCACCCAUGUGAAUGAAUAAGCUGGAAACAGCAUGUAUAGAAGGCUGCUCCGACA			352 nM	603 nM
GGAACGAUCAUCAUUGAACAUGAGGAUCACCCAUGUACGAUGUAGGAUAUAUACCCGGUCAAGGUAUAGAAGGACAGGGUACAG			18.6 nM	55.4 nM
CGUAAGAUGCAGAAGGUGUUAGCUAGAGCUACGACAUGAGGAUCACCCAUGUACUAGAAACAGUACAAGGAUAUGCAUCUUACU	18.4 nM	6.25 nM		
GUAGCUAUCGCAGGAUAUCCUCAGGCGAAAGCCACAUGAGGAUCACCCAUGUAUAUAAAGAAUAUGGAGAAGGGCGAUAGCUAC	1670 nM	185 nM		
GUACUGUAGUGAGGAUAUACGAGUUCGAUAGAACGGCGAUCCAUUUAUACAUGAGGAUCACCCAUGUAGAAGGCACUUCAGUAC			6.32 nM	53.9 nM
